{"source": "ChEMBL document CHEMBL1154475", "about": "“1,3,4-Oxadiazole/thiadiazole and 1,2,4-triazole derivatives of biphenyl-4-yloxy acetic acid: synthesis and preliminary evaluation of biological properties” (Eur J Med Chem, 2008)", "key": {"Rattus norvegicus [1]": {"test_system": "Rattus norvegicus", "experiment": "Antiinflammatory activity in Wistar rat assessed as inhibition of carrageenan-induced paw edema administered orally at equimolar oral dose relative to 10 mg/kg flurbiprofen measured after 3 hrs of carrageenan challenge", "format": "functional", "method_in_brief": "(§1)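 Adult Wistar rats of either sex, 150–200 g, n=6 per group, fasted 24 h with water allowed. Dosed orally in 0.5% CMC 1 h before 0.1 ml of 1% carrageenan in saline was injected subplantar into the right hind paw. Paw volume was read by plethysmometer at baseline, 3 h and 4 h. % inhibition = (Vc − Vt)/Vc × 100. ANOVA with Dunnett's test.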"}, "Rattus norvegicus [2]": {"test_system": "Rattus norvegicus", "experiment": "Antiinflammatory activity in Wistar rat assessed as inhibition of carrageenan-induced paw edema administered orally at equimolar oral dose relative to 10 mg/kg flurbiprofen measured after 4 hrs of carrageenan challenge", "format": "functional", "method_in_brief": "as §1"}, "Mus musculus": {"test_system": "Mus musculus", "experiment": "Analgesic activity in Swiss albino mouse assessed as inhibition of tail withdrawal administered orally at equimolar oral dose relative to 10 mg/kg flurbiprofen after 4 hrs", "format": "functional", "method_in_brief": "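Tail immersion in Swiss albino mice of either sex, 25–30 g, n=6 per group, dosed orally as a suspension in 0.5% w/v CMC. The lower 5 cm of the tail was dipped in water held at 55 ± 0.5 °C. Reaction time (s) to tail withdrawal was recorded before dosing and 4 h after, with a 10 s cut-off.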"}, "Rattus norvegicus [3]": {"test_system": "Rattus norvegicus", "experiment": "Gastrointestinal toxicity in rat assessed as gastric mucosal damage severity index administered at equimolar oral dose relative to 30 mg/kg flurbiprofen", "format": "organism-based, Gastric mucosa", "parameters": "dose 30 mg/kg, route oral", "details": "in vivo", "method_in_brief": "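Wistar rats, n=6 per group, food withdrawn 24 h before oral dosing in 0.5% CMC, then given normal diet for 17 h before sacrifice. Stomachs were opened along the greater curvature and scored under a magnifier (0.5 redness to 3.0 for >5 ulcers). Severity index = mean treated score minus mean control score.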"}, "Rattus norvegicus [4]": {"organism": "Rattus norvegicus", "experiment": "Inhibition of lipid peroxidation in rat assessed as malondialdehyde level per 100 mg of tissue", "format": "functional, organism-based", "method_in_brief": "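Gastric mucosa taken from the ulcerogenicity rats was scraped, weighed (100 mg) and homogenized in ice-cold 1.15% KCl. SDS, acetate buffer pH 3.5 and 0.8% TBA were added and the mixture heated at 95 °C for 60 min. It was extracted with n-butanol:pyridine (15:1), centrifuged, and the organic layer read at 532 nm. Results given as nmol MDA/100 mg tissue (ε 1.56 × 10⁵ cm⁻¹ M⁻¹).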"}, "Rattus norvegicus [5]": {"test_system": "Rattus norvegicus", "experiment": "Hepatotoxicity in po dosed Wistar albino rat assessed as serum glutamate oxaloacetate transaminase activity administered at equimolar oral dose relative to 10 mg/kg flurbiprofen after 15 days", "format": "toxicity, organism-based", "parameters": "dose 10 mg/kg, route oral", "details": "in vivo, 360 h", "method_in_brief": "(§2)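 Wistar albino rats of either sex, 150–200 g, n=6 per group, given oral doses in 0.5% w/v CMC once daily for 15 days; controls received vehicle. Retro-orbital blood was clotted 45 min at room temperature and serum separated by centrifugation at 2500 rpm for 15 min for the biochemical assays. ANOVA with Dunnett's test against control.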"}, "Rattus norvegicus [6]": {"test_system": "Rattus norvegicus", "experiment": "Hepatotoxicity in po dosed Wistar albino rat assessed as serum glutamate pyruvate transaminase activity administered at equimolar oral dose relative to 10 mg/kg flurbiprofen after 15 days", "format": "toxicity, organism-based", "parameters": "dose 10 mg/kg, route oral", "details": "in vivo, 360 h", "method_in_brief": "as §2"}, "Rattus norvegicus [7]": {"test_system": "Rattus norvegicus", "experiment": "Hepatotoxicity in po dosed Wistar albino rat assessed as total protein content administered at equimolar oral dose relative to 10 mg/kg flurbiprofen after 15 days", "format": "toxicity, organism-based", "parameters": "dose 10 mg/kg, route oral", "details": "in vivo, 360 h", "method_in_brief": "as §2"}, "Rattus norvegicus [8]": {"test_system": "Rattus norvegicus", "experiment": "Hepatotoxicity in po dosed Wistar albino rat assessed as total albumin content administered at equimolar oral dose relative to 10 mg/kg flurbiprofen after 15 days", "format": "toxicity, organism-based", "parameters": "dose 10 mg/kg, route oral", "details": "in vivo, 360 h", "method_in_brief": "as §2"}}, "data": [{"smiles": "Clc1ccc(-c2nnc(COc3ccc(-c4ccccc4)cc3)o2)c(Cl)c1", "values": [{"measurement": "inhibition in vivo", "setting": "Rattus norvegicus [1]", "value": 56.1, "unit": "%"}, {"measurement": "inhibition in vivo", "setting": "Rattus norvegicus [2]", "value": 57.6, "unit": "%"}]}, {"smiles": "Brc1ccc(Nc2nnc(COc3ccc(-c4ccccc4)cc3)s2)cc1", "values": [{"measurement": "inhibition in vivo", "setting": "Rattus norvegicus [1]", "value": 63.6, "unit": "%"}, {"measurement": "inhibition in vivo", "setting": "Rattus norvegicus [2]", "value": 63.6, "unit": "%"}]}, {"smiles": "Clc1ccc(OCc2nnc(COc3ccc(-c4ccccc4)cc3)o2)c(Cl)c1", "values": [{"measurement": "inhibition in vivo", "setting": "Rattus norvegicus [1]", "value": 29.5, "unit": "%"}, {"measurement": "inhibition in vivo", "setting": "Rattus norvegicus [2]", "value": 29.5, "unit": "%"}]}, {"smiles": "Clc1ccccc1-c1nnc(COc2ccc(-c3ccccc3)cc2)o1", "values": [{"measurement": "inhibition in vivo", "setting": "Rattus norvegicus [1]", "value": 59.1, "unit": "%"}, {"measurement": "inhibition in vivo", "setting": "Rattus norvegicus [2]", "value": 63.6, "unit": "%"}]}, {"smiles": "CCCCn1c(S)nnc1COc1ccc(-c2ccccc2)cc1", "values": [{"measurement": "inhibition in vivo", "setting": "Rattus norvegicus [1]", "value": 75, "unit": "%"}, {"measurement": "inhibition in vivo", "setting": "Rattus norvegicus [2]", "value": 81.8, "unit": "%"}, {"measurement": "inhibition in vivo", "setting": "Mus musculus", "value": 58.2, "unit": "%"}, {"measurement": "UI", "setting": "Rattus norvegicus [3]", "value": 0.666}, {"measurement": "Activity", "setting": "Rattus norvegicus [4]", "value": 5.19, "unit": "nmol"}, {"measurement": "Activity", "setting": "Rattus norvegicus [5]", "value": 138, "unit": "U/ml"}, {"measurement": "Activity", "setting": "Rattus norvegicus [6]", "value": 22.67, "unit": "U/ml"}, {"measurement": "Activity", "setting": "Rattus norvegicus [7]", "value": 1.82, "unit": "g/dL"}, {"measurement": "Activity", "setting": "Rattus norvegicus [8]", "value": 0.71, "unit": "g/dL"}]}, {"smiles": "COc1ccc2cc(C(C)c3nnc(COc4ccc(-c5ccccc5)cc4)o3)ccc2c1", "note": "(configuration not stated)", "values": [{"measurement": "inhibition in vivo", "setting": "Rattus norvegicus [1]", "value": 25, "unit": "%"}, {"measurement": "inhibition in vivo", "setting": "Rattus norvegicus [2]", "value": 25, "unit": "%"}]}, {"smiles": "Fc1ccc(-n2c(S)nnc2COc2ccc(-c3ccccc3)cc2)cc1", "values": [{"measurement": "inhibition in vivo", "setting": "Rattus norvegicus [1]", "value": 75, "unit": "%"}, {"measurement": "inhibition in vivo", "setting": "Rattus norvegicus [2]", "value": 79.5, "unit": "%"}, {"measurement": "inhibition in vivo", "setting": "Mus musculus", "value": 30.5, "unit": "%"}, {"measurement": "UI", "setting": "Rattus norvegicus [3]", "value": 0.833}, {"measurement": "Activity", "setting": "Rattus norvegicus [4]", "value": 5.34, "unit": "nmol"}]}, {"smiles": "Clc1ccc(Nc2nnc(COc3ccc(-c4ccccc4)cc3)s2)cc1", "values": [{"measurement": "inhibition in vivo", "setting": "Rattus norvegicus [1]", "value": 52.3, "unit": "%"}, {"measurement": "inhibition in vivo", "setting": "Rattus norvegicus [2]", "value": 54.5, "unit": "%"}]}, {"smiles": "Fc1ccc(Nc2nnc(COc3ccc(-c4ccccc4)cc3)o2)cc1", "values": [{"measurement": "inhibition in vivo", "setting": "Rattus norvegicus [1]", "value": 52.3, "unit": "%"}, {"measurement": "inhibition in vivo", "setting": "Rattus norvegicus [2]", "value": 52.3, "unit": "%"}]}, {"smiles": "Fc1ccc(Nc2nnc(COc3ccc(-c4ccccc4)cc3)s2)cc1", "values": [{"measurement": "inhibition in vivo", "setting": "Rattus norvegicus [1]", "value": 27.3, "unit": "%"}, {"measurement": "inhibition in vivo", "setting": "Rattus norvegicus [2]", "value": 29.5, "unit": "%"}]}, {"smiles": "Cc1ccccc1-n1c(S)nnc1COc1ccc(-c2ccccc2)cc1", "values": [{"measurement": "inhibition in vivo", "setting": "Rattus norvegicus [1]", "value": 56.8, "unit": "%"}, {"measurement": "inhibition in vivo", "setting": "Rattus norvegicus [2]", "value": 59.1, "unit": "%"}]}, {"smiles": "CC(C(=O)O)c1ccc(-c2ccccc2)c(F)c1", "note": "(configuration not stated) [FLURBIPROFEN]", "values": [{"measurement": "inhibition in vivo", "setting": "Rattus norvegicus [1]", "value": 75, "unit": "%"}, {"measurement": "inhibition in vivo", "setting": "Rattus norvegicus [2]", "value": 79.5, "unit": "%"}, {"measurement": "inhibition in vivo", "setting": "Mus musculus", "value": 69.5, "unit": "%"}, {"measurement": "UI", "setting": "Rattus norvegicus [3]", "value": 1.666}, {"measurement": "Activity", "setting": "Rattus norvegicus [4]", "value": 7.51, "unit": "nmol"}]}, {"smiles": "Cc1ccccc1Nc1nnc(COc2ccc(-c3ccccc3)cc2)s1", "values": [{"measurement": "inhibition in vivo", "setting": "Rattus norvegicus [1]", "value": 25, "unit": "%"}, {"measurement": "inhibition in vivo", "setting": "Rattus norvegicus [2]", "value": 29.5, "unit": "%"}]}, {"smiles": "Cc1ccc(Nc2nnc(COc3ccc(-c4ccccc4)cc3)s2)c(C)c1", "values": [{"measurement": "inhibition in vivo", "setting": "Rattus norvegicus [1]", "value": 56.8, "unit": "%"}, {"measurement": "inhibition in vivo", "setting": "Rattus norvegicus [2]", "value": 56.8, "unit": "%"}]}, {"smiles": "CC(C)Cc1ccc(C(C)c2nnc(COc3ccc(-c4ccccc4)cc3)o2)cc1", "note": "(configuration not stated)", "values": [{"measurement": "inhibition in vivo", "setting": "Rattus norvegicus [1]", "value": 77.3, "unit": "%"}, {"measurement": "inhibition in vivo", "setting": "Rattus norvegicus [2]", "value": 79.5, "unit": "%"}, {"measurement": "inhibition in vivo", "setting": "Mus musculus", "value": 72.8, "unit": "%"}, {"measurement": "UI", "setting": "Rattus norvegicus [3]", "value": 0.75}, {"measurement": "Activity", "setting": "Rattus norvegicus [4]", "value": 5.28, "unit": "nmol"}, {"measurement": "Activity", "setting": "Rattus norvegicus [5]", "value": 141.09, "unit": "U/ml"}, {"measurement": "Activity", "setting": "Rattus norvegicus [6]", "value": 29.17, "unit": "U/ml"}, {"measurement": "Activity", "setting": "Rattus norvegicus [7]", "value": 1.92, "unit": "g/dL"}, {"measurement": "Activity", "setting": "Rattus norvegicus [8]", "value": 1.72, "unit": "g/dL"}]}, {"smiles": "Sc1nnc(COc2ccc(-c3ccccc3)cc2)n1-c1ccc(Br)cc1", "values": [{"measurement": "inhibition in vivo", "setting": "Rattus norvegicus [1]", "value": 31.8, "unit": "%"}, {"measurement": "inhibition in vivo", "setting": "Rattus norvegicus [2]", "value": 31.8, "unit": "%"}]}, {"smiles": "Sc1nnc(COc2ccc(-c3ccccc3)cc2)n1-c1ccc(Cl)cc1", "values": [{"measurement": "inhibition in vivo", "setting": "Rattus norvegicus [1]", "value": 15.9, "unit": "%"}, {"measurement": "inhibition in vivo", "setting": "Rattus norvegicus [2]", "value": 18.2, "unit": "%"}]}, {"smiles": "CCCCNc1nnc(COc2ccc(-c3ccccc3)cc2)s1", "values": [{"measurement": "inhibition in vivo", "setting": "Rattus norvegicus [1]", "value": 27.3, "unit": "%"}, {"measurement": "inhibition in vivo", "setting": "Rattus norvegicus [2]", "value": 27.3, "unit": "%"}]}, {"smiles": "Clc1ccc(-c2nnc(COc3ccc(-c4ccccc4)cc3)o2)cc1", "values": [{"measurement": "inhibition in vivo", "setting": "Rattus norvegicus [1]", "value": 75, "unit": "%"}, {"measurement": "inhibition in vivo", "setting": "Rattus norvegicus [2]", "value": 77.3, "unit": "%"}, {"measurement": "inhibition in vivo", "setting": "Mus musculus", "value": 16.9, "unit": "%"}, {"measurement": "UI", "setting": "Rattus norvegicus [3]", "value": 1}, {"measurement": "Activity", "setting": "Rattus norvegicus [4]", "value": 5.88, "unit": "nmol"}]}, {"smiles": "c1ccc(-c2ccc(OCc3nnc(-c4ccccc4)o3)cc2)cc1", "values": [{"measurement": "inhibition in vivo", "setting": "Rattus norvegicus [1]", "value": 18.2, "unit": "%"}, {"measurement": "inhibition in vivo", "setting": "Rattus norvegicus [2]", "value": 18.2, "unit": "%"}]}, {"smiles": "CCCCNc1nnc(COc2ccc(-c3ccccc3)cc2)o1", "values": [{"measurement": "inhibition in vivo", "setting": "Rattus norvegicus [1]", "value": 15.9, "unit": "%"}, {"measurement": "inhibition in vivo", "setting": "Rattus norvegicus [2]", "value": 15.9, "unit": "%"}]}, {"smiles": "Cc1ccc(-n2c(S)nnc2COc2ccc(-c3ccccc3)cc2)c(C)c1", "values": [{"measurement": "inhibition in vivo", "setting": "Rattus norvegicus [1]", "value": 54.5, "unit": "%"}, {"measurement": "inhibition in vivo", "setting": "Rattus norvegicus [2]", "value": 54.5, "unit": "%"}]}]}
